Assay results: ChEMBL document CHEMBL3875163, “Novel urea and bis-urea primaquine derivatives with hydroxyphenyl or halogenphenyl substituents: Synthesis and biological evaluation” (Eur J Med Chem, 2016)
Converted amounts (≈) assume the structure as drawn. The source made the active and inactive calls. No cut-off for these calls is given here.

Legend:
Pseudomonas aeruginosa [1] = assay: Antibacterial activity against multi-drug resistant Pseudomonas aeruginosa MFBF after 18 hrs by serial microdilution broth assay; type: functional
In short: (§1)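 EUCAST-based broth microdilution in Mueller-Hinton broth. Glycerol stock cultures grown in trypticase soy broth 18 h at 37 °C; inoculum in PBS pH 7.4 at 0.5 McFarland, diluted 1:10 in broth. Compounds from DMSO stocks, 1000 to 0.78125 µg/ml; 18 h aerobic, 35 °C, dark. TTC 0.5 mg/ml added, 3 h, then HCl/isopropanol, A490. MIC = lowest concentration giving 50% inhibition vs untreated; duplicates, averaged.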

[2] = Hemolytic activity against human RBC at 100 ug/ml after 1 hr relative to control; type: ADME, cell-based, Erythrocyte; details: red blood cells (RBC), read-out: Activity
Bacillus spizizenii = assay: Antibacterial activity against Bacillus subtilis ATCC 6633 after 18 hrs by serial microdilution broth assay; type: functional; details: ATCC 6633, 18 h
In short: (§2)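 Broth microdilution MIC per EUCAST for aerobic bacteria in Mueller-Hinton broth, serial dilution 1000 to 0.78125 µg/ml from 10 mg/ml DMSO stocks. Inoculum from trypticase soy broth cultures (18 h, 37 °C), set to 0.5 McFarland in PBS pH 7.4, diluted 1:10. 18 h aerobic incubation at 35 °C in dark, then TTC 0.5 mg/ml for 3 h, HCl-isopropanol, A490. MIC = lowest concentration giving 50% inhibition versus untreated; duplicates.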

[3] = Growth inhibition of mouse L1210 cells after 72 hrs by MTT assay; type: functional, cell-based; details: L1210, 72 h
Staphylococcus aureus [4] = assay: Antibacterial activity against methicillin sensitive Staphylococcus aureus ATCC 25923 after 18 hrs by serial microdilution broth assay; type: functional; details: ATCC 25923, 18 h; in short: as §1
Pseudomonas aeruginosa [5] = assay: Antibacterial activity against Pseudomonas aeruginosa ATCC 9027 after 18 hrs by serial microdilution broth assay; type: functional; details: ATCC 9027, 18 h; in short: as §1
Enterococcus faecalis [6] = assay: Antibacterial activity against vancomycin susceptible Enterococcus faecalis ATCC 29212 after 18 hrs by serial microdilution broth assay; type: functional; details: ATCC 29212, 18 h; in short: as §2
[7] = Antioxidant activity assessed as DPPH radical scavenging activity at 100 uM after 60 mins relative to control; type: functional
In short: (§3)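 Compound in DMSO added to DPPH in absolute ethanol, 0.1 mM final; absorbance at 517 nm after 20 and 60 min at room temperature. At least triplicate.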

[8] = Growth inhibition of human MCF7 cells after 72 hrs by MTT assay; type: functional, cell-based; details: MCF7, 72 h
In short: (§4)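 Modified NCI DTP protocol: cells in DMEM with 10% FBS, 2 mM glutamine, antibiotics, 37 °C, 5% CO2; seeded 1 × 10^4 to 3 × 10^4 cells/ml on day 0, exposed to five 10-fold dilutions (10^-8 to 10^-4 M) for 72 h; solvent control. MTT read-out; quadruplicate points in three experiments; IC50 by linear regression of growth percentages bracketing 50%.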

Enterococcus faecalis [9] = assay: Antibacterial activity against vancomycin resistant Enterococcus faecalis MFBF 11419 after 18 hrs by serial microdilution broth assay; type: functional; details: MFBF 11419, 18 h; in short: as §1
[10] = Antioxidant activity assessed as DPPH radical scavenging activity at 100 uM after 20 mins relative to control; type: functional; in short: as §3
[11] = Growth inhibition of human HeLa cells after 72 hrs by MTT assay; type: functional, cell-based
Bacillus pumilus = assay: Antibacterial activity against Bacillus pumilus NCTC 8241 after 18 hrs by serial microdilution broth assay; type: functional; details: NCTC 8241, 18 h; in short: as §2
Staphylococcus aureus [12] = assay: Antibacterial activity against Staphylococcus aureus ATCC 6538 after 18 hrs by serial microdilution broth assay; type: functional; details: ATCC 6538, 18 h; in short: as §2
Glycine max = assay: Inhibition of soybean LOX assessed as reduction in conversion of sodium linoleate to 13-hydroperoxylinoleic acid at 1 x 10^-4 M relative to control
In short: (§5)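 Soybean lipoxygenase incubated at room temperature with sodium linoleate (0.1 mM) and test compound (DMSO stocks); formation of 13-hydroperoxylinoleic acid read at 234 nm. Single-point screening at 1 × 10^-4 M; IC50 from several concentrations. At least triplicate.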

[13] = Growth inhibition of human Molt4/C8 cells after 72 hrs by MTT assay; type: functional, cell-based; details: MOLT-4, 72 h
Pseudomonas aeruginosa [14] = assay: Antibacterial activity against Pseudomonas aeruginosa ATCC 27853 after 18 hrs by serial microdilution broth assay; type: functional; details: ATCC 27853, 18 h; in short: as §2
[15] = Growth inhibition of human NCI-H460 cells after 72 hrs by MTT assay; type: functional, cell-based; details: NCI-H460, 72 h; in short: as §4
[16] = Growth inhibition of human MIAPaCa2 cells after 72 hrs by MTT assay; type: functional, cell-based; details: MIA PaCa-2, 72 h
Candida albicans = assay: Antifungal activity against Candida albicans ATCC 90028 after 18 hrs by serial microdilution broth assay; type: functional; details: ATCC 90028, 18 h
In short: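 Yeast microdilution in RPMI 1640 with glutamine plus 2% glucose, 1000 to 0.78125 µg/ml from 10 mg/ml DMSO stocks. Growth read with XTT (10 mg/ml) mixed 7:1 with menadione (1 mg/ml in acetone), absorbance at 540 nm. MIC taken as lowest concentration giving 50% growth inhibition versus untreated cells; tests in duplicate.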

Staphylococcus aureus [17] = assay: Antibacterial activity against methicillin resistant Staphylococcus aureus MFBF 10679 after 18 hrs by serial microdilution broth assay; type: functional; details: MFBF 10679, 18 h; in short: as §1
[18] = Growth inhibition of human SW620 cells after 72 hrs by MTT assay; type: functional, cell-based; details: SW-620, 72 h; in short: as §4
[19] = Antioxidant activity assessed as inhibition of AAPH-induced linoleic acid lipid peroxidation at 1 x 10^-4 M by UV-absorbance method relative to control; type: functional
In short: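 Linoleic acid peroxidation: 16 mM sodium linoleate dispersion in 0.05 M phosphate buffer pH 7.4 at 37 °C under air, initiated by AAPH (40 mM solution); compound at 1 × 10^-4 M; oxidation followed at 234 nm. At least triplicate.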

Staphylococcus aureus [20] = assay: Antibacterial activity against methicillin sensitive Staphylococcus aureus ATCC 25213 after 18 hrs by serial microdilution broth assay; type: functional; details: ATCC 25213, 18 h; in short: as §2
[21] = Cytotoxicity against HEK cells assessed as reduction in cell viability at 12.5 to 200 ug/ml after 24 hrs by MTT assay; type: toxicity, cell-based; details: human, hek293, 24 h
In short: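 HEK 293 cells, 5 × 10^3 per well, treated next day for 24 h with compound (range within 200 to 1.5625 µg/ml). MTT 0.5 mg/ml in DMEM/10% FBS, 4 h at 37 °C, 5% CO2; formazan in DMSO, A570. Viability as percent of untreated control; triplicates, three independent experiments.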

Bacillus cereus = assay: Antibacterial activity against Bacillus cereus ATCC 11778 after 18 hrs by serial microdilution broth assay; type: functional; details: ATCC 11778, 18 h; in short: as §2
Escherichia coli = assay: Antibacterial activity against Escherichia coli ATCC 10535 after 18 hrs by serial microdilution broth assay; type: functional; details: ATCC 10535, 18 h; in short: as §2
[22] = Growth inhibition of human CEM cells after 72 hrs by MTT assay; type: functional, cell-based; details: CCRF-CEM
Staphylococcus aureus [23] = assay: Antibacterial activity against methicillin resistant Staphylococcus aureus MFBF 10682 after 18 hrs by serial microdilution broth assay; type: functional; details: MFBF 10682, 18 h; in short: as §1
[24] = Cell cycle arrest in human MCF7 cells assessed as decrease in G1 population at 0.31 uM after 24 hrs by propidium iodide staining based flow cytometry; type: functional
In short: (§6)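 MCF-7 grown in EMEM with 10% FBS, L-glutamine, pyruvate, insulin; treated 0.31 µM for 24 h, DMSO (0.022%) vehicle control. Cells ethanol-fixed (70%, 24 h, -20 °C), RNase A 20 µg/ml 30 min 37 °C, PI 5.5 µg/ml 10 min dark; 20 000 cells by flow cytometry; G1, S, G2/M fractions; three independent experiments, Newman-Keuls test.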

MCF7 [25] = assay: Induction of apoptosis in human MCF7 cells assessed as increase in number of necrotic cells at 0.31 uM after 72 hrs by Annexin-V FITC/propidium iodide staining based flow cytometry; type: functional, cell-based
In short: (§7)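 MCF-7 treated 0.31 µM for 72 h, DMSO control. Washed cells at 1 × 10^6 per 100 µl Annexin V binding buffer, stained FITC Annexin V plus PI 15 min room temperature in dark; 10 000 cells by flow cytometry (ex 488, em 530/580 nm). Viable, early apoptotic, late apoptotic/necrotic and necrotic fractions; three experiments, Duncan test.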

[26] = Cell cycle arrest in human MCF7 cells assessed as increase in G2/M population at 0.31 uM after 24 hrs by propidium iodide staining based flow cytometry; type: functional; in short: as §6
MCF7 [27] = assay: Induction of apoptosis in human MCF7 cells assessed as increase in number of late apoptotic/necrotic cells at 0.31 uM after 72 hrs by Annexin-V FITC/propidium iodide staining based flow cytometry; type: functional, cell-based; in short: as §7
MCF7 [28] = assay: Potency index, ratio of ciplatin IC50 to compound IC50 for human MCF7 cells; type: functional
MCF7 [29] = assay: Induction of apoptosis in human MCF7 cells assessed as increase in cleaved PARP-1 expression at 0.31 uM after 72 hrs by immunoblot method; type: functional, cell-based
In short: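 MCF-7 treated at 0.31 µM for up to 72 h, controls DMSO and 1 µM doxorubicin. Lysates (CelLytic M with protease inhibitors), BCA quantification; 5 µg protein on 4-20% gels, nitrocellulose transfer, milk block; anti-PARP-1 (1:1000), GAPDH loading control (1:5000) overnight 4 °C, HRP anti-rabbit 1:2000, ECL detection; three independent experiments.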

[30] = Inhibition of soybean LOX assessed as reduction in conversion of sodium linoleate to 13-hydroperoxylinoleic acid; set-up: species or system Glycine max; in short: as §5

| Structure (SMILES) | IC50 [3] [µM] | Activity [7] [%] | IC50 [8] [µM] | Activity [10] [%] | IC50 [11] [µM] | inhibition (Glycine max) [%] | IC50 [13] [µM] | IC50 [15] [µM] | IC50 [16] [µM] | IC50 [18] [µM] | inhibition [19] [%] | IC50 [22] [µM] | also measured |
| --- | --- | --- | --- | --- | --- | --- | --- | --- | --- | --- | --- | --- | --- |
| COc1cc(NC(C)CCCNC(=O)Nc2ccc(Br)cc2)c2ncccc2c1 (stereo not drawn) | 18 | 46.4 | 2.6 | 46.2 | 20 | 37.1 | 25 | 30 | 23 | 23 | 80.4 | 23 | MIC50 (Pseudomonas aeruginosa [1]): 100 µg/mL (≈ 219 µM); hemolysis at 1 h, 100 ug/ml [2]: < 1%; MIC50 (Bacillus spizizenii): 25 µg/mL (≈ 54.7 µM); MIC50 (Staphylococcus aureus [4]): > 100 µg/mL; MIC50 (Pseudomonas aeruginosa [5]): 100 µg/mL (≈ 219 µM); MIC50 (Enterococcus faecalis [6]): > 100 µg/mL; MIC50 (Enterococcus faecalis [9]): > 100 µg/mL; MIC50 (Bacillus pumilus): 100 µg/mL (≈ 219 µM); MIC50 (Staphylococcus aureus [12]): 50 µg/mL (≈ 109 µM); MIC50 (Pseudomonas aeruginosa [14]): 25 µg/mL (≈ 54.7 µM); MIC50 (Candida albicans): > 100 µg/mL; MIC50 (Staphylococcus aureus [17]): > 100 µg/mL; MIC50 (Staphylococcus aureus [20]): > 100 µg/mL; Activity [21]: Non-Toxic; MIC50 (Bacillus cereus): 50 µg/mL (≈ 109 µM); MIC50 (Escherichia coli): > 100 µg/mL; MIC50 (Staphylococcus aureus [23]): > 100 µg/mL |
| COc1cc(NC(C)CCCNC(=O)NNC(=O)Nc2ccc(F)cc2)c2ncccc2c1 (stereo not drawn) | 104 | – | 0.31 | 7.6 | ≥ 250 | 31.9 | ≥ 250 | > 100 | ≥ 250 | > 100 | – | 118 | Activity [24]: Active; Activity (MCF7 [25]): Active; Activity [26]: Active; Activity (MCF7 [27]): Active; Ratio IC50 (MCF7 [28]): 42; Activity (MCF7 [29]): Active |
| COc1cc(NC(C)CCCNC(=O)NNC(=O)Nc2ccc(C(F)(F)F)cc2)c2ncccc2c1 (stereo not drawn) | 18 | 96.1 | 0.1 | 99 | 15 | 55.8 | 24 | 12 | 19 | 12 | 75.3 | 18 | IC50 [30]: 85 µM |
